Measured values published in ChEMBL document CHEMBL1275329, “Fruitful adrenergic α(2C)-agonism/α(2A)-antagonism combination to prevent and contrast morphine tolerance and dependence” (J Med Chem, 2010).
Active and inactive are the calls of the source. No cut-off for these calls is given here.

How the values were obtained:
[1] = molecular target: T1, Alpha-2C adrenergic receptor (Homo sapiens, UniProt P18825); assay: Agonist activity at human Alpha-2C adrenoceptor expressed in CHO cells assessed as induction of extracellular acidification by microphysiometry; assay type: functional, cell-based
T1 sequence (P18825 whole entry): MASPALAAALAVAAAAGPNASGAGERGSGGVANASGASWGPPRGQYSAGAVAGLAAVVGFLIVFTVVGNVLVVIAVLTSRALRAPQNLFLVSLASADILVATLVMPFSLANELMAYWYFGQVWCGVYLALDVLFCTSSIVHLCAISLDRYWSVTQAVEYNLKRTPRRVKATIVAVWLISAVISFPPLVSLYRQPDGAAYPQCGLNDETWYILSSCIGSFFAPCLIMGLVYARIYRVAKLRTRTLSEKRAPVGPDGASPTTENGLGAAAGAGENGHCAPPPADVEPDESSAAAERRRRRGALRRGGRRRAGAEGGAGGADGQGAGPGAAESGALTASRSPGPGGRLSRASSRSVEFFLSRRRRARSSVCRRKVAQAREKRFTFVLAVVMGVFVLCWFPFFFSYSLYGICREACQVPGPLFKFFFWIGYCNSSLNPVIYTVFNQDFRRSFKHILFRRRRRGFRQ
In short: (§1)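 Cytosensor microphysiometry on CHO cells stably expressing one human α2-AR subtype, seeded at 3 × 10⁵ cells/cup and grown 24 h at 37 °C. Cells were perfused with bicarbonate-free DMEM and exposed to agonist for 4 min, with 30 min washes between exposures. The read-out is the change in acidification rate: peak after agonist minus the mean of three prior readings. Mean ± SEM, 3–6 experiments.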

[2] = molecular target: T2, Alpha-2B adrenergic receptor (Homo sapiens) (UniProt P18089); details: CHO
T2 sequence (whole entry): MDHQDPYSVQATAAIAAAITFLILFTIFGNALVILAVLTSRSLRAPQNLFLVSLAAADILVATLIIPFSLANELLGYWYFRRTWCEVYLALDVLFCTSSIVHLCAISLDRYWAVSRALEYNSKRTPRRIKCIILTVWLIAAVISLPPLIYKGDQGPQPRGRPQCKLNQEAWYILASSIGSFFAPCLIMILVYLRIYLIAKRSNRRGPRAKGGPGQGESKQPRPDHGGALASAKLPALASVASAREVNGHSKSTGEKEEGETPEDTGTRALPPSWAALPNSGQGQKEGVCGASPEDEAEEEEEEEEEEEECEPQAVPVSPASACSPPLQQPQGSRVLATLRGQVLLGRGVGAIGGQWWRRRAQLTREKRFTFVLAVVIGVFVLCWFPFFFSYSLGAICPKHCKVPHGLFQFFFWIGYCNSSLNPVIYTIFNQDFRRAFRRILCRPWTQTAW

[3] = molecular target: T3, Alpha-2B adrenergic receptor (Homo sapiens, UniProt P18089); assay: Displacement of [3H]RX821002 from human alpha2B adrenoceptor expressed in CHO cells; assay type: cell-based
T3 sequence (P18089 whole entry): T2 sequence (whole entry)
In short: (§2)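 Buffer was Tris-Mg (50 mM Tris-HCl, 0.5 mM MgCl2, pH 7.5), competitor 10^-9 to 10^-4 M, 30 min at room temperature. Bound ligand was filtered and counted. Ki by nonlinear one- or two-site fit, reported as pKi.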

[4] = molecular target: T1, Alpha-2C adrenergic receptor; assay: Displacement of [3H]RX821002 from human Alpha-2C adrenoceptor expressed in CHO cells; assay type: cell-based; in short: as §2
[5] = molecular target: T4, Alpha-2C adrenergic receptor (Homo sapiens) (UniProt P18825); assay: Agonist activity at human Alpha-2C adrenoceptor expressed in CHO cells assessed as induction of extracellular acidification by microphysiometry relative to (-)noradrenaline; assay type: functional, cell-based
T4 sequence (whole entry): T1 sequence (P18825 whole entry)
In short: as §1, with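 “readings. […]” for “readings.”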

[6] = molecular target: T5, Alpha-2A adrenergic receptor (Homo sapiens, UniProt P08913); assay: Agonist activity at human alpha2A adrenoceptor expressed in CHO cells assessed as induction of extracellular acidification by microphysiometry; assay type: functional, cell-based
T5 sequence (P08913 whole entry): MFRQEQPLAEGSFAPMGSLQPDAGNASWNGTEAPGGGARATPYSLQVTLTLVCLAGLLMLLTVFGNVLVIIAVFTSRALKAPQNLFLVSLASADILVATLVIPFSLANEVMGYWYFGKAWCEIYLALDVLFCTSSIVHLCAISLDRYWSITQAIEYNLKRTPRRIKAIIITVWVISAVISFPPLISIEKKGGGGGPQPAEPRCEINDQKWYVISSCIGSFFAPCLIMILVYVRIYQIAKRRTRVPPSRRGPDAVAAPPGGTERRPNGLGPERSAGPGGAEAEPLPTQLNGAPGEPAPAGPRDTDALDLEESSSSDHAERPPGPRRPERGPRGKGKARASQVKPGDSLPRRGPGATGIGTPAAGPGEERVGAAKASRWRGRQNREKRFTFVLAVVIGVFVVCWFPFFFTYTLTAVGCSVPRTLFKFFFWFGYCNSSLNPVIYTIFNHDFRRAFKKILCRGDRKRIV
In short: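 CHO cells stably expressing human α2A-AR were seeded at 3 × 10⁵ cells/cup and held 24 h at 37 °C under 5% CO₂. They were then perfused at 100 μL/min with bicarbonate-free DMEM containing glutamine and NaCl. Agonist exposure lasted 4 min, with 30 min washes between exposures.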

[7] = molecular target: T5, Alpha-2A adrenergic receptor; assay: Displacement of [3H]RX821002 from human alpha2A adrenoceptor expressed in CHO cells; assay type: cell-based
In short: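 Crude membranes from CHO cells expressing human α2A-AR were incubated in Tris-Mg buffer (50 mM Tris-HCl, 0.5 mM MgCl₂, pH 7.5). Ki came from one- or two-site nonlinear regression and is given as pKi.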

Mus musculus [8] = assay: Reduction in morphine dependence expression in CD1 mouse assessed as decrease in expression of naloxone-precipitated withdrawal syndrome at 0.05 mg/kg, ip bid administered 15 mins before last morphine dosing […]; assay type: functional, organism-based; set-up: dose 0.05 mg/kg
In short: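 In male CD-1 mice, morphine 10 mg/kg sc was given twice daily at 12 h intervals for 6 days, with test agent 0.05 mg/kg ip 15 min before each morphine dose. Jumping was counted, and somatic signs were scored as the sum of rearing, forepaw tremor and teeth chatter. Blind observers; mean ± SEM.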

Mus musculus [9] = assay: Reduction in morphine dependence expression in CD1 mouse assessed as decrease in expression of naloxone-precipitated withdrawal syndrome at 0.05 mg/kg, ip administered as single dose […] on test day post morphine challenge […]; assay type: functional, organism-based; set-up: dose 0.05 mg/kg
[10] = molecular target: T3, Alpha-2B adrenergic receptor; assay: Agonist activity at human alpha2B adrenoceptor expressed in CHO cells assessed as induction of extracellular acidification by microphysiometry
Mus musculus [11] = assay: Analgesic effect in CD1 mouse at 0.05 mg/kg, ip by radiant heat tail flick test; assay type: functional, organism-based; set-up: dose 0.05 mg/kg
In short: (§3)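 Male CD-1 mice (25–35 g) received test agent 0.05 mg/kg ip or vehicle 15 min before morphine 5 mg/kg sc. Radiant-heat tail-flick to the lower third of the tail; baseline latency (2–3 s) is the mean of two trials. Latencies were read at 30, 60, 90, 120 and 240 min and expressed as %MPE. 7–8 mice per group, mean ± SEM.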

[12] = molecular target: T6, Alpha-2A adrenergic receptor (Homo sapiens) (UniProt P08913); assay: Antagonist activity at human alpha2A adrenoceptor expressed in CHO cells assessed as effect on agonist-induced extracellular acidification by microphysiometry; assay type: functional, cell-based
T6 sequence (whole entry): T5 sequence (P08913 whole entry)
In short: (§4)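 CHO cells stably expressing one human α2-AR subtype were run on the Cytosensor microphysiometer with bicarbonate-free DMEM perfusion. […] Kb = M/(concentration ratio − 1), where the ratio is EC50 with antagonist over EC50 without. Reported as pKb, mean ± SEM of 3–6 experiments.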

Mus musculus [13] = assay: Enhancement of morphine-induced analgesic effect in CD1 mouse at 0.05 mg/kg, ip administered 15 mins before morphine dosing measured 30 to 240 mins post morphine challenge by radiant heat tail flick test; assay type: functional, organism-based; set-up: dose 0.05 mg/kg; in short: as §3
Mus musculus [14] = assay: Toxicity in CD1 mouse assessed as effect on sleep duration at 0.05 mg/kg, ip by pentobarbital sodium induced sleep time assay; assay type: organism-based; set-up: dose 0.05 mg/kg, route intraperitoneal; details: in vivo
In short: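 Male CD-1 mice (n = 10 per group) were given test agent 0.05 mg/kg or vehicle, then sodium pentobarbital 50 mg/kg ip 15 min later. Sleep duration, the time from loss to regain of the righting reflex, was recorded in seconds. Mean ± SEM.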

Mus musculus [15] = assay: Enhancement of morphine-induced analgesic effect in CD1 mouse at 0.05 mg/kg, ip administered 15 mins before morphine dosing measured 30 to 240 mins post morphine challenge in presence of Alpha-2C adrenergic receptor antagonist yohimbine by radiant heat tail flick test; assay type: functional, organism-based; set-up: dose 0.05 mg/kg
In short: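 Male CD-1 mice got yohimbine 1.250 mg/kg ip 15 min before test agent (0.05 mg/kg ip). Test agent was given 15 min before morphine 5 mg/kg sc. Radiant-heat tail-flick latency was read 30–240 min after morphine and expressed as %MPE.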

Mus musculus [16] = assay: Reduction in morphine tolerance acquisition in CD1 mouse assessed as morphine analgesic effect incidence at 0.05 mg/kg, ip administered as single dose 15 mins before last morphine dosing on test day post morphine challenge by radiant heat tail flick test; assay type: functional; set-up: scale not given: the % may be the effect or the level left; details: route intraperitoneal
In short: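 Tolerance was induced in male CD-1 mice with morphine 10 mg/kg sc twice daily at 12 h intervals for 5 days. On day 5, test agent 0.05 mg/kg ip was given once, 15 min before the last morphine injection. Tail-flick antinociception was read 30 min after that injection and expressed as %MPE, with day 1 vs day 5 compared.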

Mus musculus [17] = assay: Reduction in morphine tolerance acquisition in CD1 mouse assessed as morphine analgesic effect incidence at 0.05 mg/kg, ip bid administered 15 mins before last morphine dosing by radiant heat tail flick test; assay type: functional, organism-based; set-up: dose 0.05 mg/kg
[18] = molecular target: T2, Alpha-2B adrenergic receptor (Homo sapiens); assay: Antagonist activity at human alpha2B adrenoceptor expressed in CHO cells assessed as effect on agonist-induced extracellular acidification by microphysiometry; assay type: functional, cell-based; in short: as §4
[19] = molecular target: T4, Alpha-2C adrenergic receptor (Homo sapiens); assay: Antagonist activity at human Alpha-2C adrenoceptor expressed in CHO cells assessed as effect on agonist-induced extracellular acidification by microphysiometry; assay type: functional, cell-based; in short: as §4

`C[C@@H](Oc1ccccc1-c1ccsc1)C1=NCCN1` was tested, and the EC50 [1] was 100 nM, the pEC50 [2] was “inactive” and the Ki [3] was 708 nM. It also gave a Ki [4] of 316 nM, an Intrinsic activity [5] of 0.7 and an EC50 [6] of 3160 nM. For the same compound, the Ki [7] was 166 nM.
With `C[C@H](Oc1ccccc1-c1ccccc1)C1=NCCN1` the Intrinsic activity [5] was 0.9.
`C=CCc1ccccc1O[C@@H](C)C1=NCCN1` was tested, and the EC50 [1] was 25.1 nM, the Activity (Mus musculus [8]) was “Active” and the Activity (Mus musculus [9]) was “Active”. For the same compound, the EC50 [10] was 1000 nM, the Activity (Mus musculus [11]) was “inactive” and the pKb [12] was 7.8. The Activity (Mus musculus [13]) was “Active”, the Activity (Mus musculus [14]) was “Non-toxic” and the Ki [3] was 398 nM. For the same compound, the Activity (Mus musculus [15]) was “inactive”, the Ki [4] was 70.8 nM and the Intrinsic activity [5] was 0.9. For the same compound, the Activity (Mus musculus [16]) was 22% and the Activity (Mus musculus [17]) was “Active”.
`C[C@H](Oc1ccccc1-c1cccc(O)c1)C1=NCCN1` showed an EC50 [1] of 2510 nM, a pKb [12] of 6 and a pKb [18] of 5.5. For the same compound, the Ki [3] was 1000 nM, the Ki [4] was 112 nM and the Intrinsic activity [5] was 0.65. For the same compound, the Ki [7] was 97.7 nM.
With `CC(Oc1ccccc1-c1cccc(O)c1)C1=NCCN1` (racemic) the pKb [12] was 6.2 and the Intrinsic activity [5] was 1.15.
`Clc1cccc(Cl)c1NC1=NCCN1` was tested, and the Intrinsic activity [5] was 0.6.
For `C[C@H](Oc1ccccc1C1CC1)C1=NCCN1`, the EC50 [1] was 35.5 nM, the EC50 [10] was 3160 nM and the Activity (Mus musculus [11]) was “inactive”. For the same compound, the pKb [12] was 7.7, the Activity (Mus musculus [13]) was “Active” and the Ki [3] was 263 nM. The Ki [4] was 63.1 nM, the Intrinsic activity [5] was 0.9 and the Ki [7] was 20.9 nM.
With `CC(Oc1ccccc1-c1ccsc1)C1=NCCN1` (racemic) the pEC50 [2] was “inactive” and the Intrinsic activity [5] was 0.85.
Work on `CC(Oc1ccccc1)C1=NCCN1` (racemic) yielded a pKb [12] of 7.01, a pKb [18] of 6.2 and a pKb [19] of 6.85.
